Experimental data published in publication PMC8897028 (Acta Pharmaceutica Sinica. B, 2021).

Assays:
Type in all cases: cell-based, human
[1] = test system: HEK293 cells expressing hTRPV3; test: cell death assay; settings: 12 h, n = 4
Outline: (§1)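 HEK293 cells 12 h after hTRPV3 transfection, or HaCaT cells, were seeded in six-well plates, randomly split into 6 groups, and treated 12 h in culture medium. Cells were detached with 0.25% trypsin (HEK293 1 min; HaCaT 7 min), centrifuged, and stained 30 min in PBS with Hoechst and PI. Five random fields per group were imaged. Death ratio = PI-labelled over Hoechst-labelled nuclei, averaged over five images; n = 4.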

HaCaT cells [2] = test: cell death assay; settings: IAB added with carvacrol 300 μmol/L; 12 h
Outline: as §1

HaCaT cells [3] = test: cell proliferation MTT assay, HaCaT cells; settings: IAB at 10 and 100 μmol/L with carvacrol 300 μmol/L, 24 h
Outline: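 hTRPV3-transfected HEK293 or HaCaT cells were plated at 5 × 10^3 per well for 24 h, then exposed 24 h to TRPV3 activator and/or inhibitor in culture medium. MTT (5 mg/mL solution) was added for 4 h. Medium was removed, formazan dissolved in DMSO, and absorbance read at 490 nm.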

Which cell death ratio ([1]; IAB 10 μmol/L with carvacrol 300 μmol/L) does the source give for `O=C(/C=C/c1ccc(O)c(O)c1)O[C@@H]1[C@H](O)C[C@@](O)(C(=O)O)C[C@H]1OC(=O)/C=C/c1ccc(O)c(O)c1` [IAB, isochlorogenic acid B] here?
Its cell death ratio is 11.7 ± 0.9%.

And the cell death ratio ([1]; IAB 100 μmol/L with carvacrol 300 μmol/L)?
Its cell death ratio is 9.9 ± 1.2%.

And the HaCaT cell death (HaCaT cells [2])?
The HaCaT cell death was “dose-dependent reduction of HaCaT cell death”.

What about the “reversal of overactive TRPV3-induced inhibition of cell proliferation” value (HaCaT cells [3]) of the same compound?
Its value is “significantly reversed”.
